Results: ChEMBL document CHEMBL3046412, “Ring substituted 3-phenyl-1-(2-pyrazinyl)-2-propen-1-ones as potential photosynthesis-inhibiting, antifungal and antimycobacterial agents” (Farmaco, 2002)
Converted amounts (≈) assume the structure as drawn.

What was measured:
[1] = test system: Mycobacterium tuberculosis; assay: Antimycobacterial activity against Mycobacterium tuberculosis H37Rv ATCC 27294 at 12.5 ug/ml by microplate alamar blue assay relative to control; assay type: functional
[2] = test system: Trichophyton mentagrophytes; assay: Antifungal activity against Trichophyton mentagrophytes 445 after 72 hr by microdilution broth method; assay type: functional; details: Trichophyton mentagrophytes, 445, 72 h
In short: (§1)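 Broth microdilution in RPMI 1640 buffered to pH 7.0 with 0.165 M MOPS; compounds in DMSO, with compound-free controls. Strain subcultured and kept on Sabouraud dextrose agar at 4 °C. Conidia were suspended in sterile 0.85% saline, counted in a Bürker chamber to 1.0–5.0×10⁵ cfu ml⁻¹ stock, and diluted 1:20 in medium. Static incubation at 35 °C. MIC is 80% growth inhibition versus control.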

[3] = test system: Trichophyton mentagrophytes; assay: Antifungal activity against Trichophyton mentagrophytes 445 after 120 hr by microdilution broth method; assay type: functional; details: Trichophyton mentagrophytes, 445, 120 h; in short: as §1
Chlorella vulgaris [4] = assay: Inhibition of photosynthesis in Chlorella vulgaris chloroplast assessed as reduction of oxygen evolution rate after 4 hr by spectrophotometric analysis; assay type: functional
Chlorella vulgaris [5] = assay: Inhibition of photosynthesis in Chlorella vulgaris assessed as reduction of chlorophyll production at 0.1 mM/l after 7 days by spectrophotometric analysis; assay type: functional; details: 168 h
In short: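 Statically cultured Chlorella vulgaris suspensions were exposed to 0.1 mmol l⁻¹ compound, with 1% solvent in samples and control. After 7 days, chlorophyll was extracted into N,N-dimethylformamide and quantified spectrophotometrically.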

Spinacia oleracea = assay: Inhibition of photosynthesis in Spinacia oleracea (spinach) chloroplast assessed as reduction of oxygen evolution rate after 4 hr by spectrophotometric analysis; assay type: functional
In short: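 Oxygen evolution rate was measured in spinach chloroplasts at 30 mg l⁻¹, read spectrophotometrically with 2,6-dichlorophenol–indophenol as electron acceptor.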

Candida tropicalis [6] = assay: Antifungal activity against Candida tropicalis 156 after 24 hr by microdilution broth method; assay type: functional; details: Candida tropicalis, 156, 24 h
In short: (§2)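 Broth microdilution in RPMI 1640 buffered to pH 7.0 with 0.165 M MOPS; compounds dissolved in DMSO; drug-free controls included. Strains were kept on Sabouraud dextrose agar at 4 °C and passaged onto SDA before testing. Yeasts, conidia or sporangiospores were suspended in 0.85% saline to a stock of 1.0–5.0×10⁵ cfu ml⁻¹, then diluted 1:20 in medium. Plates were incubated statically at 35 °C.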

Candida albicans [7] = assay: Antifungal activity against Candida albicans ATCC 44859 after 48 hr by microdilution broth method; assay type: functional; details: ATCC 44859, 48 h; in short: as §2
Candida albicans [8] = assay: Antifungal activity against Candida albicans ATCC 44859 after 24 hr by microdilution broth method; assay type: functional; details: ATCC 44859, 24 h; in short: as §2
Lichtheimia corymbifera [9] = assay: Antifungal activity against Lichtheimia corymbifera 272 after 48 hr by microdilution broth method; assay type: functional; details: Lichtheimia corymbifera, 272, 48 h; in short: as §2
Lichtheimia corymbifera [10] = assay: Antifungal activity against Lichtheimia corymbifera 272 after 24 hr by microdilution broth method; assay type: functional; details: Lichtheimia corymbifera, 272, 24 h; in short: as §2
Aspergillus fumigatus [11] = assay: Antifungal activity against Aspergillus fumigatus 231 after 24 hr by microdilution broth method; assay type: functional; details: Aspergillus fumigatus, 231, 24 h; in short: as §2
Aspergillus fumigatus [12] = assay: Antifungal activity against Aspergillus fumigatus 231 after 48 hr by microdilution broth method; assay type: functional; details: Aspergillus fumigatus, 231, 48 h; in short: as §2
Trichosporon beigelii [13] = assay: Antifungal activity against Trichosporon beigelii 1188 after 48 hr by microdilution broth method; assay type: functional; details: Trichosporon beigelii, 1188, 48 h; in short: as §2
Nakaseomyces glabratus [14] = assay: Antifungal activity against Candida glabrata 20/I after 48 hr by microdilution broth method; assay type: functional; in short: as §2
Trichosporon beigelii [15] = assay: Antifungal activity against Trichosporon beigelii 1188 after 24 hr by microdilution broth method; assay type: functional; details: Trichosporon beigelii, 1188, 24 h; in short: as §2
Nakaseomyces glabratus [16] = assay: Antifungal activity against Candida glabrata 20/I after 24 hr by microdilution broth method; assay type: functional; in short: as §2
Pichia kudriavzevii [17] = assay: Antifungal activity against Pichia kudriavzevii E 28 after 24 hr by microdilution broth method; assay type: functional; details: E 28, 24 h; in short: as §2
Pichia kudriavzevii [18] = assay: Antifungal activity against Pichia kudriavzevii E 28 after 48 hr by microdilution broth method; assay type: functional; details: E 28, 48 h; in short: as §2
Candida tropicalis [19] = assay: Antifungal activity against Candida tropicalis 156 after 48 hr by microdilution broth method; assay type: functional; details: Candida tropicalis, 156, 48 h; in short: as §2

Row | Compound | inhibition at 12.5 µg/mL [1] | MIC80 [2] | MIC80 [3] | IC50 (Chlorella vulgaris [4]) | inhibition at 100 µM (Chlorella vulgaris [5]) | IC50 (Spinacia oleracea) | also measured
1 | O=C(/C=C/c1ccc(O)cc1)c1cnccn1 | 42% | 62.5 µM (≈ 14.1 µg/mL) | 125 µM (≈ 28.3 µg/mL) | – | – | – | –
2 | CC(C)Cc1cnc(C(=O)/C=C/c2ccc(O)cc2)cn1 | 63% | > 500 µM | > 500 µM | 232 µM | 35% | 235 µM | –
3 | CCCCc1cnc(C(=O)/C=C/c2ccc(O)cc2)cn1 | 51% | 31.2 µM (≈ 8.82 µg/mL) | 62.5 µM (≈ 17.6 µg/mL) | 265 µM | 10% | 306 µM | –
4 | CCCc1cnc(C(=O)/C=C/c2ccc(O)cc2)cn1 | 35% | 31.2 µM (≈ 8.38 µg/mL) | 62.5 µM (≈ 16.8 µg/mL) | 514 µM | 12% | 399 µM | –
5 | CN(C)c1ccc(/C=C/C(=O)c2cnccn2)cc1 | 26% | > 62.5 µM | > 62.5 µM | – | – | – | –
6 | CC(C)Cc1cnc(C(=O)/C=C/c2ccc(N(C)C)cc2)cn1 | 10% | 250 µM (≈ 77.4 µg/mL) | > 250 µM | – | – | – | –
7 | CCCCc1cnc(C(=O)/C=C/c2ccc(N(C)C)cc2)cn1 | 0% | > 250 µM | > 250 µM | – | – | – | –
8 | CCCc1cnc(C(=O)/C=C/c2ccc(N(C)C)cc2)cn1 | 8% | > 250 µM | > 250 µM | – | – | – | –
9 | CCCCCCCCSc1cc(C(N)=S)ccn1 | – | – | – | 48 µM | 100% | 72 µM | –
10 | CC(C)(C)c1ncc(C(=O)Nc2cc(O)cc(Cl)c2)nc1Cl | – | – | – | 99 µM | – | 105 µM | –
11 | CC(C)(C)c1cnc(C(=O)Nc2cccc(O)c2)cn1 | – | – | – | 329 µM | – | 478 µM | –
12 | COc1cc(/C=C/C(=O)c2cnccn2)ccc1O | 35% | 125 µM (≈ 32 µg/mL) | – | – | – | – | –
13 | COc1cc(/C=C/C(=O)c2cnc(CC(C)C)cn2)ccc1O | 53% | 250 µM (≈ 78.1 µg/mL) | – | – | – | – | –
14 | CCCCc1cnc(C(=O)/C=C/c2ccc(O)c(OC)c2)cn1 | 45% | > 100 µM | – | – | – | – | –
15 | CCCc1cnc(C(=O)/C=C/c2ccc(O)c(OC)c2)cn1 | 20% | > 125 µM | – | – | – | – | –
16 | O=C(/C=C/c1ccccc1O)c1cnccn1 | 55% | 15.6 µM (≈ 3.53 µg/mL) | 31.2 µM (≈ 7.07 µg/mL) | – | – | – | MIC80 (Candida tropicalis [6]): 125 µM (≈ 28.3 µg/mL); MIC80 (Candida albicans [7]): 62.5 µM (≈ 14.1 µg/mL); MIC80 (Candida albicans [8]): 62.5 µM (≈ 14.1 µg/mL); MIC80 (Lichtheimia corymbifera [9]): 250 µM (≈ 56.6 µg/mL); MIC80 (Lichtheimia corymbifera [10]): 125 µM (≈ 28.3 µg/mL); MIC80 (Aspergillus fumigatus [11]): 125 µM (≈ 28.3 µg/mL); MIC80 (Aspergillus fumigatus [12]): 250 µM (≈ 56.6 µg/mL); MIC80 (Trichosporon beigelii [13]): 250 µM (≈ 56.6 µg/mL); MIC80 (Nakaseomyces glabratus [14]): 250 µM (≈ 56.6 µg/mL); MIC80 (Trichosporon beigelii [15]): 125 µM (≈ 28.3 µg/mL); MIC80 (Nakaseomyces glabratus [16]): 125 µM (≈ 28.3 µg/mL); MIC80 (Pichia kudriavzevii [17]): 125 µM (≈ 28.3 µg/mL); MIC80 (Pichia kudriavzevii [18]): 250 µM (≈ 56.6 µg/mL); MIC80 (Candida tropicalis [19]): 250 µM (≈ 56.6 µg/mL)
17 | CC(C)Cc1cnc(C(=O)/C=C/c2ccccc2O)cn1 | 20% | 31.2 µM (≈ 8.82 µg/mL) | – | 63 µM | 92% | 144 µM | –
18 | CCCCc1cnc(C(=O)/C=C/c2ccccc2O)cn1 | 33% | 3.91 µM (≈ 1.1 µg/mL) | 15.6 µM (≈ 4.41 µg/mL) | 147 µM | 89% | 184 µM | –
19 | CCCc1cnc(C(=O)/C=C/c2ccccc2O)cn1 | 50% | 7.81 µM (≈ 2.1 µg/mL) | 7.81 µM (≈ 2.1 µg/mL) | 100 µM | 68% | 187 µM | –
20 | CC(=O)N1CCN(c2ccc(OCC3COC(Cn4ccnc4)(c4ccc(Cl)cc4Cl)O3)cc2)CC1 (centres undefined) [KETOCONAZOLE] | – | 0.24 µM (≈ 0.128 µg/mL) | 1.95 µM (≈ 1.04 µg/mL) | – | – | – | MIC80 (Candida tropicalis [6]): 3.91 µM (≈ 2.08 µg/mL); MIC80 (Candida albicans [7]): ≤ 0.06 µM; MIC80 (Candida albicans [8]): ≤ 0.06 µM; MIC80 (Lichtheimia corymbifera [9]): 15.6 µM (≈ 8.31 µg/mL); MIC80 (Lichtheimia corymbifera [10]): 15.6 µM (≈ 8.31 µg/mL); MIC80 (Aspergillus fumigatus [11]): 7.81 µM (≈ 4.15 µg/mL); MIC80 (Aspergillus fumigatus [12]): 7.81 µM (≈ 4.15 µg/mL); MIC80 (Trichosporon beigelii [13]): ≤ 0.06 µM; MIC80 (Nakaseomyces glabratus [14]): 1.95 µM (≈ 1.04 µg/mL); MIC80 (Trichosporon beigelii [15]): ≤ 0.06 µM; MIC80 (Nakaseomyces glabratus [16]): 0.49 µM (≈ 0.26 µg/mL); MIC80 (Pichia kudriavzevii [17]): 1.95 µM (≈ 1.04 µg/mL); MIC80 (Pichia kudriavzevii [18]): 1.95 µM (≈ 1.04 µg/mL); MIC80 (Candida tropicalis [19]): 7.81 µM (≈ 4.15 µg/mL)
21 | NC(=O)c1cnccn1 [PYRAZINAMIDE] | 100% | – | – | – | – | – | –
